Results published in ChEMBL document CHEMBL4346727, “Synthesis and pharmacological evaluation of novel N-Mannich bases derived from 5,5-diphenyl and 5,5-di(propan-2-yl)imidazolidine-2,4-dione core” (Bioorg Med Chem Lett, 2019).
The source made the active and inactive calls. Unless noted, the rule behind the calls is not given here.

Tests used:
Rattus norvegicus [1] = assay: Anticonvulsant activity in Sprague-Dawley rat assessed as protection against 150 mA current-induced seizure at 30 mg/kg, po measured after 1 hr by maximal electroshock seizure test; type: functional, organism-based
How it was run: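 Rats received 30 mg/kg orally and were given maximal electroshock at 0.25, 0.5, 1, 2, 4 and 6 h. Read-out is the number of rats protected out of four.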

Mus musculus [2] = assay: Anticonvulsant activity in CD1 mouse assessed as protection against 32 mA current-induced seizure at 25 mg/kg, ip measured after 1 hr by 6 Hz psychomotor seizure test
[3] = Neurotoxicity in po dosed Sprague-Dawley rat model by rotarod test; type: toxicity, organism-based; conditions: in vivo
How it was run: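 Rats dosed orally; neurotoxicity scored on the rotarod. Screening used a fixed 30 mg/kg, with animals checked at 0.25, 0.5, 1, 2, 4 and 6 h; the reading is the number of four rats showing neurotoxicity. In quantitative runs, a median toxic dose (TD50, mg/kg) was determined after oral dosing at the time of peak effect.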

[4] = Protection index, ratio of TD50 for neurotoxicity in ip dosed CD1 mouse by rotarod test to ED50 for anticonvulsant activity in CD1 mouse by 6 Hz psychomotor seizure test; type: toxicity, organism-based; conditions: in vivo, read-out: Ratio TD50/ED50
Mus musculus [5] = assay: Anticonvulsant activity in CD1 mouse assessed as protection against 32 mA current-induced seizure at 50 mg/kg, ip measured after 30 mins by 6 Hz psychomotor seizure test
Mus musculus [6] = assay: Anticonvulsant activity in CD1 mouse assessed as protection against 32 mA current-induced seizure at 25 mg/kg, ip measured after 4 hrs by 6 Hz psychomotor seizure test
Rattus norvegicus [7] = assay: Anticonvulsant activity in po dosed Sprague-Dawley rat assessed as protection against 150 mA current-induced seizures; type: functional
How it was run: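 Median effective doses were quantified in the maximal electroshock, subcutaneous pentylenetetrazole and 6 Hz tests after intraperitoneal dosing in mice or oral dosing in rats, at the time of peak effect. ED50 values are reported with ranges in parentheses.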

Mus musculus [8] = assay: […] in CD1 mouse model assessed as formalin-induced nociception by measuring AUC during acute phase at 11 mg/kg, ip measured for 5 mins by formalin test relative to control; type: functional
[9] = Neurotoxicity in Sprague-Dawley rat at 30 mg/kg, po measured after 30 mins by rotarod test; type: toxicity, organism-based; conditions: in vivo, 0.5 h
How it was run: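 Rats given one oral dose of 30 mg/kg and tested on the rotarod at 0.25, 0.5, 1, 2, 4 and 6 h.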

Mus musculus [10] = assay: Potency index, ratio of phenytoin ED50 to compound ED50 for anticonvulsant activity in ip dosed CD1 mouse by 6 Hz psychomotor seizure test; type: functional
Mus musculus [11] = assay: Anticonvulsant activity in ip dosed CD1 mouse assessed as protection against 50 mA current-induced seizure and measured after 4 hrs by maximal electroshock seizure test; type: functional; conditions: read-out: MED
How it was run: (§1)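 Mice were screened after intraperitoneal doses of 30, 100 and 300 mg/kg in the maximal electroshock and subcutaneous pentylenetetrazole tests, examined at 0.5 and 4 h. The value recorded is the minimum dose showing activity. No activity up to 300 mg/kg is scored as absent.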

Rattus norvegicus [12] = assay: Anticonvulsant activity in po dosed Sprague-Dawley rat assessed as time to peak effect on protection against 32 mA current-induced seizure by 6 Hz psychomotor seizure test; type: functional
[13] = Neurotoxicity in CD1 mouse at 50 mg/kg, ip measured after 1 hr by rotarod test; conditions: in vivo
Mus musculus [14] = assay: Anticonvulsant activity in CD1 mouse assessed as protection against 32 mA current-induced seizure at 100 mg/kg, ip measured after 1 hr by 6 Hz psychomotor seizure test
Mus musculus [15] = assay: Anticonvulsant activity in ip dosed CD1 mouse assessed as protection against 50 mA current-induced seizure and measured after 0.5 hrs by maximal electroshock seizure test; type: functional; conditions: read-out: MED; how it was run: as §1
[16] = Neurotoxicity in CD1 mouse at 25 mg/kg, ip measured after 15 mins by rotarod test; conditions: in vivo, 0.25 h
[17] = Neurotoxicity in ip dosed CD1 mouse assessed as time to peak effect by rotarod test; type: toxicity, organism-based; conditions: in vivo
[18] = Neurotoxicity in CD1 mouse at 25 mg/kg, ip measured after 4 hrs by rotarod test; conditions: in vivo
Mus musculus [19] = assay: Anticonvulsant activity in CD1 mouse assessed as protection against 32 mA current-induced seizure at 100 mg/kg, ip measured after 4 hrs by 6 Hz psychomotor seizure test
[20] = Neurotoxicity in CD1 mouse at 25 mg/kg, ip measured after 2 hrs by rotarod test; conditions: in vivo
Mus musculus [21] = assay: Anticonvulsant activity in CD1 mouse assessed as protection against subcutaneous pentylenetetrazole-induced seizures at 300 mg/kg, ip and measured after 0.5 hrs; type: functional, organism-based; how it was run: as §1
[22] = Neurotoxicity in CD1 mouse at 25 mg/kg, ip measured after 1 hr by rotarod test; conditions: in vivo
[23] = Neurotoxicity in CD1 mouse at 100 mg/kg, ip and measured after 0.5 to 4 hrs by rotarod test; type: toxicity, organism-based; conditions: in vivo
How it was run: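 Rotarod neurotoxicity screen in mice after intraperitoneal dosing. For the 6 Hz series the count is mice out of four showing neurotoxicity, scored as inability to grasp the rotarod or muscle spasms, at 0.25–4 h. For the initial screen the minimum toxic dose is taken from 30, 100 and 300 mg/kg at 0.5 and 4 h.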

Mus musculus [24] = assay: Anticonvulsant activity in CD1 mouse assessed as protection against 32 mA current-induced seizure at 50 mg/kg, ip measured after 1 hr by 6 Hz psychomotor seizure test
[25] = Neurotoxicity in CD1 mouse at 50 mg/kg, ip measured after 30 mins by rotarod test; conditions: in vivo, 0.5 h
[26] = Neurotoxicity in CD1 mouse at 50 mg/kg, ip measured after 4 hrs by rotarod test; conditions: in vivo
Mus musculus [27] = assay: Anticonvulsant activity in CD1 mouse assessed as protection against subcutaneous pentylenetetrazole-induced seizures at 300 mg/kg, ip and measured after 4 hrs; type: functional, organism-based; how it was run: as §1
Mus musculus [28] = assay: Anticonvulsant activity in CD1 mouse assessed as protection against 32 mA current-induced seizure at 25 mg/kg, ip measured after 2 hrs by 6 Hz psychomotor seizure test
Mus musculus [29] = assay: Anti-inflammatory activity in CD1 mouse model assessed as formalin-induced nociception by measuring AUC during inflammatory phase at 11 mg/kg, ip measured for 5 mins by formalin test relative to control; type: functional
Mus musculus [30] = assay: Anticonvulsant activity in CD1 mouse assessed as protection against 32 mA current-induced seizure at 50 mg/kg, ip measured after 15 mins by 6 Hz psychomotor seizure test

SMILES: CN1CCN(CN2C(=O)NC(c3ccccc3)(c3ccccc3)C2=O)CC1
- Activity (Rattus norvegicus [1]): Active
- Activity (Mus musculus [2]): Active
- TD50 [3]: > 500 mg/kg
- selectivity ratio [4]: 6.19
- Activity (Mus musculus [5]): Active
- Activity (Mus musculus [6]): inactive
- ED50 (Rattus norvegicus [7]): 38.5 mg/kg
- Activity (Mus musculus [8]): 67.52%
- Activity [9]: Non-Toxic
- Ratio ED50 (Mus musculus [10]): 5
- minimal effective dose (Mus musculus [11]): 10 mg/kg
- Time (Rattus norvegicus [12]): 2 h
- Activity [13]: Non-Toxic
- Activity (Mus musculus [14]): Active
- minimal effective dose (Mus musculus [15]): 10 mg/kg
- Activity [16]: Non-Toxic
- Time [17]: 1 h
- Activity [18]: Non-Toxic
- Activity (Mus musculus [19]): Active
- Activity [20]: Non-Toxic
- MED (Mus musculus [21]): inactive
- Activity [22]: Non-Toxic
- Activity [23]: Toxic
- Activity (Mus musculus [24]): Active
- Activity [25]: Non-Toxic
- Activity [26]: Non-Toxic
- Activity (Mus musculus [27]): inactive
- Activity (Mus musculus [28]): inactive
- Activity (Mus musculus [29]): 90.3%
- Activity (Mus musculus [30]): Active
